Test results published in ChEMBL document CHEMBL1126800, “Preparation of substituted N-phenyl-4-aryl-2-pyrimidinamines as mediator release inhibitors” (J Med Chem, 1993).

What was measured:
Homo sapiens [1] = species on record: Homo sapiens; experiment: In vitro inhibition of histamine release from human basophils; assay type: functional, organism-based
Outline: (§1)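 Human basophils separated from leukocytes were incubated with test compound, then challenged with anti-IgE or antigen (Lichtenstein method). Histamine release was measured against controls and blanks. IC50 is the concentration lowering histamine release by 50%.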

Homo sapiens [2] = species on record: Homo sapiens; experiment: Tested for in vitro cell leukotriene C4 release inhibition by radioimmunoassay; assay type: functional, organism-based
Outline: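 Basophils were incubated with compound and challenged. LTC4 release was measured by radioimmunoassay, with duplicate samples processed per the [3H] LTC4 RIA kit procedure. Histamine release was measured simultaneously on a second portion of the same cells. IC50 is from n = 5.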

Mus musculus = experiment: Tested for in vivo activity in mouse by passive cutaneous anaphylaxis (PCA) test; assay type: functional; conditions: read-out: ID50 (the source's name)
Outline: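 Mouse passive cutaneous anaphylaxis test with oral dosing of compound. Read at times of […] after dosing. Value expressed as ID50 in mg/kg.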

[3] = Tested for toxic concentration in mice; assay type: ADME, organism-based; conditions: mouse, in vivo
Homo sapiens [4] = species on record: Homo sapiens; experiment: In vitro inhibition of histamine release from human basophils; H= Compound interfered with the histamine assay; assay type: functional, organism-based; outline: as §1

Compound | IC50 (Homo sapiens [1]; Homo sapiens) [nM] | further results
c1ccc(-c2ccnc(Nc3cccc(-n4ccnc4)c3)n2)nc1 | 300 | IC50 (Homo sapiens [2]): 205 nM; ED50 (Mus musculus): 50 mg/kg; LD50 [3]: 800 mg/kg
Cc1cccc(Nc2nccc(-c3c[nH]c4ccccc34)n2)c1 | 2200 | –
FC(F)(F)c1cccc(Nc2nccc(-c3ccccn3)n2)c1 | – | IC50 (Homo sapiens [1]): 400 nM
CCc1cccc(Nc2nccc(-c3ccncc3)n2)c1 | 10600 | –
CC(=O)Nc1ccc(Nc2nccc(-c3ccncc3)n2)cc1 | 5300 | –
COc1cccc(Nc2nccc(-c3cccnc3)n2)c1 | 300 | –
CCN(CC)CCOc1cccc(Nc2nccc(-c3cccnc3)n2)c1 | 2900 | –
COc1ccc(Nc2nccc(-c3cc[n+](C)cc3)n2)cc1 | 33300 | –
Cc1cc(C)cc(Nc2nc(C)cc(-c3ccco3)n2)c1 | > 24000 | –
COc1cccc(Nc2nccc(-c3cc(C)oc3C)n2)c1 | 5800 | –
Oc1ccc(Nc2nccc(-c3cccnc3)n2)cc1 | 5100 | –
CC(=O)Nc1ccc(Nc2nccc(-c3ccccn3)n2)cc1 | 1500 | –
c1ccc(Nc2nccc(-c3cccnc3)n2)cc1 | 900 | –
COc1ccc(Nc2nccc(-c3cccnc3)n2)cc1 | 1700 | –
CC(=O)c1cccc(Nc2nccc(-c3cccnc3)n2)c1 | 4100 | –
COc1cccc(Nc2nccc(-c3ccc(C)s3)n2)c1 | 2300 | –
Nc1ccc(Nc2nccc(-c3ccncc3)n2)cc1 [listing 1 of 2 here] | 2900 | –
Oc1ccccc1Nc1nccc(-c2cccnc2)n1 | 23500 | –
c1cc(Nc2nccc(-c3ccco3)n2)cc(-n2ccnc2)c1 | 800 | –
Cc1cc(-c2ccnc(Nc3ccccc3)n2)c(C)o1 | 2000 | –

Compound | IC50 (Homo sapiens [1]; Homo sapiens) [nM] | further results
c1ccc(-c2ccnc(Nc3cccc(OCCn4ccnc4)c3)n2)nc1 | 400 | –
Cc1cc(-c2ccco2)nc(Nc2ccc(N(C)C)cc2)n1 | 5900 | –
Cc1ccc(-c2ccnc(Nc3cccc(N(C)C)c3)n2)s1 | 5700 | –
CN(C)c1cccc(Nc2nccc(-c3cccnc3)n2)c1 | 1800 | –
CN(C)CCCOc1ccc(Nc2nccc(-c3cccnc3)n2)cc1 | 600 | –
Cc1cc(-c2ccncc2)nc(Nc2ccc(N(C)C)cc2)n1 | > 24000 | –
Cc1cc(C)cc(Nc2nccc(-c3ccco3)n2)c1 | 700 | –
FC(F)(F)c1cccc(Nc2nccc(-c3cccnc3)n2)c1 | – | IC50 (Homo sapiens [1]): 700 nM
CCN(CC)CCOc1cccc(Nc2nccc(-c3ccncc3)n2)c1 | 600 | –
CNc1ccc(Nc2nccc(-c3ccncc3)n2)cc1.Cl.Cl | – | IC50 (Homo sapiens [4]): Compound interfered with the histamine assay
CCOC(=O)c1cccc(Nc2nccc(-c3ccccn3)n2)c1 | 3000 | –
c1cc(Nc2nccc(-c3ccco3)n2)cc(OCCn2ccnc2)c1 | 200 | –
c1csc(-c2ccnc(Nc3ccc(-n4ccnc4)cc3)n2)c1 | 4300 | –
CNc1ccc(Nc2nccc(-c3ccccn3)n2)cc1 | 1400 | –
COc1cccc(Nc2nccc(-c3ccc(C)o3)n2)c1 | 1500 | –
CC1CCN(c2cccc(Nc3nccc(-c4cccs4)n3)c2)CC1 | 3500 | –
Fc1ccc(Nc2nccc(-c3ccncc3)n2)cc1 | 1900 | –
Nc1ccc(Nc2nccc(-c3ccncc3)n2)cc1 [listing 2 of 2 here] | – | IC50 (Homo sapiens [1]): 2400 nM
Cc1cc(C)cc(Nc2nccc(-c3cccnc3)n2)c1 | 800 | –
c1cc(Nc2nccc(-c3ccncc3)n2)cc(OCCn2ccnc2)c1 | 200 | –

Compound | IC50 (Homo sapiens [1]; Homo sapiens) [nM] | further results
Nc1ccc(Nc2nccc(-c3cccnc3)n2)cc1 | 2800 | –
c1ccc(Nc2nccc(-c3ccco3)n2)cc1 | 32000 | –
Cc1ccc(Nc2nccc(-c3ccccn3)n2)cc1C | 5900 | –
COc1ccc(N(C)c2nccc(-c3cccnc3)n2)cc1 | > 24000 | –
COc1cccc(Nc2nccc(-c3cccs3)n2)c1 | 900 | –
CC(=O)Nc1cccc(Nc2nccc(-c3ccncc3)n2)c1 | 2700 | –
CCc1ccc(Nc2nccc(-c3ccccn3)n2)cc1 | 2100 | –
Nc1cccc(Nc2nccc(-c3ccccn3)n2)c1 | 300 | –
CC(=O)N(C)c1ccc(Nc2nccc(-c3ccccn3)n2)cc1 | 1800 | –
COc1ccc(Nc2nccc(-c3ccncc3)n2)cc1 | 4200 | –
CN(C)c1ccc(Nc2nccc(-c3ccccn3)n2)cc1 | 3300 | –
COc1ccc(Nc2nccc(-c3cccs3)n2)cc1 | 3900 | –
COc1cccc(Nc2nccc(-c3cc4ccccc4o3)n2)c1 | 2800 | –
Cc1cc(-c2ccccn2)nc(Nc2ccc(N(C)C)cc2)n1 | 31900 | –
Nc1ccc(Nc2nccc(-c3ccccn3)n2)cc1 | 1500 | –
CN(C)c1cccc(Nc2nccc(-c3cccs3)n2)c1 | 2400 | –
Cc1cc(C)cc(Nc2nccc(-c3cccs3)n2)c1 | 4300 | –
CN(C)c1ccc(Nc2nccc(-c3ccco3)n2)cc1 | 1900 | –
CN(C)CCOc1ccc(Nc2nccc(-c3cccnc3)n2)cc1 | 700 | –
